Laboratory results from ChEMBL document CHEMBL4689842, “EUbOPEN Chemogenomics Library wave 1” (2021).
Several values for one entry are separate records, joined by “and”; a condition that tells them apart may be missing. Equal values may be shown once.

Key:
Assay type in all cases: toxicity, cell-based
[1] = test system: U2OS; assay: Incucyte cell viability with U2OS; details: human, 10 µM, compound concentration 10 uM; also: filed as whole numbers so only -1 and 0 and 1 occur
[2] = test system: Fibroblast; assay: Multiplex assay against human fibroblast; details: 1 µM, compound concentration 1 uM
Outline: (§1)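 Live cells were stained at seeding with Hoechst33342, BioTracker Green Microtubule Cytoskeleton Dye, MitoTracker Red and Annexin V Alexa Fluor 680. Following compound addition, they were imaged on a CQ1 microscope at 37°C and 5% CO2 and gated by CellPathfinder machine learning into Hoechst high-intensity objects or normal cells, with normal cells split into healthy, pyknosed or fragmented nuclei and pyknosed cells into mitotic or apoptotic. Tubulin, mitochondrial-mass and membrane-permeability phenotypes are per cents of healthy-nucleus cells.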

[3] = test system: HEK-293T; assay: Incucyte cell viability with HEK293T; details: human, 10 µM, compound concentration 10 uM; also: filed as whole numbers so only -1 and 0 and 1 occur
[4] = test system: U2OS; assay: Multiplex assay against U2OS; details: human, 1 µM, compound concentration 1 uM; outline: as §1
[5] = test system: Fibroblast; assay: Incucyte cell viability with human fibroblast; details: 10 µM, compound concentration 10 uM; also: filed as whole numbers so only -1 and 0 and 1 occur
[6] = test system: HEK-293T; assay: Multiplex assay against HEK293T; details: human, 1 µM, compound concentration 1 uM; outline: as §1;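 as to Population Tubulin-Different-Phenotype (%): share of the cells with healthy nuclei that show this phenotype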
[7] = 0 h, replicate number 1, timepoint 0 hours
[8] = 6 h, replicate number 1, timepoint 6 hours
[9] = 12 h, replicate number 1, timepoint 12 hours
[10] = 18 h, replicate number 1, timepoint 18 hours
[11] = 24 h, replicate number 1, timepoint 24 hours

Structure (SMILES): CC(C)C(=O)Nc1n[nH]c2cc(-c3cccc(NS(=O)(=O)C4CC4)c3)ccc12
- Growth Rate [1, 7]: 0
- Growth Rate [1, 8]: 0
- Growth Rate [1, 9]: 0
- Growth Rate [1, 10]: 0
- Growth Rate [1, 11]: 0
- Population Apoptotic (%) ([2]; 12 h, replicate 1): 85% and 80%
- Population Fragmented Nuclei (%) ([2]; 12 h, replicate 1): 36% and 25%
- Population Healthy Nuclei (%) ([2]; 12 h, replicate 1): 36% and 58%
- Population Hoechst High Intensity Objects (%) ([2]; 12 h, replicate 1): 13% and 11%
- Population Membrane Permeable-Phenotype (%) ([2]; 12 h, replicate 1): 8% and 7%
- Population Mitochondria Different-Phenotype (%) ([2]; 12 h, replicate 1): 0% and 6%
- Population Mitotic Cells (%) ([2]; 12 h, replicate 1): 14% and 20%
- Population Normal (%) ([2]; 12 h, replicate 1): 86% and 88%
- Population Pyknosed Nuclei (%) ([2]; 12 h, replicate 1): 26%
- Population Tubulin-Different-Phenotype (%) ([2]; 12 h, replicate 1): 6% and 2%
- Total Cell Count ([2]; 12 h, replicate 1): 151 and 184
- Population Apoptotic (%) ([2]; 12 h, replicate 2): 100% and 50%
- Population Fragmented Nuclei (%) ([2]; 12 h, replicate 2): 56% and 43%
- Population Healthy Nuclei (%) ([2]; 12 h, replicate 2): 38% and 40%
- Population Hoechst High Intensity Objects (%) ([2]; 12 h, replicate 2): 34% and 18%
- Population Normal (%) ([2]; 12 h, replicate 2): 65% and 81%
- Population Pyknosed Nuclei (%) ([2]; 12 h, replicate 2): 6% and 15%
- Population Tubulin-Different-Phenotype (%) ([2]; 12 h, replicate 2): 15% and 30%
- Total Cell Count ([2]; 12 h, replicate 2): 76 and 79
- Population Apoptotic (%) ([2]; 24 h, replicate 1): 65% and 60%
- Population Fragmented Nuclei (%) ([2]; 24 h, replicate 1): 40% and 28%
- Population Healthy Nuclei (%) ([2]; 24 h, replicate 1): 42% and 54%
- Population Hoechst High Intensity Objects (%) ([2]; 24 h, replicate 1): 8% and 9%
- Population Membrane Permeable-Phenotype (%) ([2]; 24 h, replicate 1): 17% and 7%
- Population Mitochondria Different-Phenotype (%) ([2]; 24 h, replicate 1): 1% and 2%
- Population Mitotic Cells (%) ([2]; 24 h, replicate 1): 34% and 39%
- Population Normal (%) ([2]; 24 h, replicate 1): 91% and 90%
- Population Pyknosed Nuclei (%) ([2]; 24 h, replicate 1): 17%
- Population Tubulin-Different-Phenotype (%) ([2]; 24 h, replicate 1): 8% and 4%
- Total Cell Count ([2]; 24 h, replicate 1): 144 and 207
- Population Apoptotic (%) ([2]; 24 h, replicate 2): 42% and 33%
- Population Fragmented Nuclei (%) ([2]; 24 h, replicate 2): 47% and 51%
- Population Healthy Nuclei (%) ([2]; 24 h, replicate 2): 41% and 36%
- Population Hoechst High Intensity Objects (%) ([2]; 24 h, replicate 2): 23% and 22%
- Population Membrane Permeable-Phenotype (%) ([2]; 24 h, replicate 2): 15% and 11%
- Population Mitochondria Different-Phenotype (%) ([2]; 24 h, replicate 2): 15% and 0%
- Population Mitotic Cells (%) ([2]; 24 h, replicate 2): 57% and 66%
- Population Normal (%) ([2]; 24 h, replicate 2): 76% and 77%
- Population Pyknosed Nuclei (%) ([2]; 24 h, replicate 2): 11% and 12%
- Population Tubulin-Different-Phenotype (%) ([2]; 24 h, replicate 2): 11% and 22%
- Total Cell Count ([2]; 24 h, replicate 2): 82 and 63
- Growth Rate [3, 7]: 0
- Growth Rate [3, 8]: 0
- Growth Rate [3, 9]: 0
- Growth Rate [3, 10]: 0
- Growth Rate [3, 11]: 0
- Population Apoptotic (%) ([4]; 12 h, replicate 1): 33% and 20%
- Population Fragmented Nuclei (%) ([4]; 12 h, replicate 1): 8% and 3%
- Population Healthy Nuclei (%) ([4]; 12 h, replicate 1): 88% and 86%
- Population Membrane Permeable-Phenotype (%) ([4]; 12 h, replicate 1): 18% and 12%
- Population Mitochondria Different-Phenotype (%) ([4]; 12 h, replicate 1): 22% and 20%
- Population Mitotic Cells (%) ([4]; 12 h, replicate 1): 66% and 80%
- Population Normal (%) ([4]; 12 h, replicate 1): 98% and 95%
- Population Pyknosed Nuclei (%) ([4]; 12 h, replicate 1): 3% and 9%
- Population Tubulin-Different-Phenotype (%) ([4]; 12 h, replicate 1): 21% and 32%
- Total Cell Count ([4]; 12 h, replicate 1): 108 and 215
- Population Apoptotic (%) ([4]; 12 h, replicate 2): 25% and 16%
- Population Fragmented Nuclei (%) ([4]; 12 h, replicate 2): 11%
- Population Healthy Nuclei (%) ([4]; 12 h, replicate 2): 82% and 92%
- Population Hoechst High Intensity Objects (%) ([4]; 12 h, replicate 2): 12% and 6%
- Population Membrane Permeable-Phenotype (%) ([4]; 12 h, replicate 2): 21% and 10%
- Population Mitochondria Different-Phenotype (%) ([4]; 12 h, replicate 2): 42% and 28%
- Population Mitotic Cells (%) ([4]; 12 h, replicate 2): 75% and 83%
- Population Normal (%) ([4]; 12 h, replicate 2): 87% and 94%
- Population Pyknosed Nuclei (%) ([4]; 12 h, replicate 2): 5% and 4%
- Population Tubulin-Different-Phenotype (%) ([4]; 12 h, replicate 2): 26% and 18%
- Total Cell Count ([4]; 12 h, replicate 2): 122 and 78
- Population Apoptotic (%) ([4]; 24 h, replicate 1): 27% and 25%
- Population Fragmented Nuclei (%) ([4]; 24 h, replicate 1): 5% and 2%
- Population Healthy Nuclei (%) ([4]; 24 h, replicate 1): 90% and 89%
- Population Hoechst High Intensity Objects (%) ([4]; 24 h, replicate 1): 2% and 3%
- Population Membrane Permeable-Phenotype (%) ([4]; 24 h, replicate 1): 12% and 10%
- Population Mitochondria Different-Phenotype (%) ([4]; 24 h, replicate 1): 17% and 24%
- Population Mitotic Cells (%) ([4]; 24 h, replicate 1): 72% and 75%
- Population Normal (%) ([4]; 24 h, replicate 1): 97% and 96%
- Population Pyknosed Nuclei (%) ([4]; 24 h, replicate 1): 4% and 8%
- Population Tubulin-Different-Phenotype (%) ([4]; 24 h, replicate 1): 23% and 38%
- Total Cell Count ([4]; 24 h, replicate 1): 152 and 246
- Population Apoptotic (%) ([4]; 24 h, replicate 2): 18% and 21%
- Population Fragmented Nuclei (%) ([4]; 24 h, replicate 2): 4% and 3%
- Population Healthy Nuclei (%) ([4]; 24 h, replicate 2): 82% and 88%
- Population Hoechst High Intensity Objects (%) ([4]; 24 h, replicate 2): 8% and 4%
- Population Mitochondria Different-Phenotype (%) ([4]; 24 h, replicate 2): 41% and 31%
- Population Mitotic Cells (%) ([4]; 24 h, replicate 2): 81% and 78%
- Population Normal (%) ([4]; 24 h, replicate 2): 91% and 95%
- Population Pyknosed Nuclei (%) ([4]; 24 h, replicate 2): 12% and 7%
- Population Tubulin-Different-Phenotype (%) ([4]; 24 h, replicate 2): 35%
- Total Cell Count ([4]; 24 h, replicate 2): 144 and 96
- Growth Rate [5, 7]: 1
- Growth Rate [5, 8]: 0
- Growth Rate [5, 9]: 0
- Growth Rate [5, 10]: 0
- Growth Rate [5, 11]: 0
- Population Apoptotic (%) ([6]; 12 h, replicate 1): 21%
- Population Fragmented Nuclei (%) ([6]; 12 h, replicate 1): 16% and 10%
- Population Healthy Nuclei (%) ([6]; 12 h, replicate 1): 61% and 63%
- Population Hoechst High Intensity Objects (%) ([6]; 12 h, replicate 1): 10% and 14%
- Population Membrane Permeable-Phenotype (%) ([6]; 12 h, replicate 1): 4%
- Population Mitochondria Different-Phenotype (%) ([6]; 12 h, replicate 1): 4% and 6%
- Population Mitotic Cells (%) ([6]; 12 h, replicate 1): 78%
- Population Normal (%) ([6]; 12 h, replicate 1): 89% and 85%
- Population Pyknosed Nuclei (%) ([6]; 12 h, replicate 1): 22% and 25%
- Population Tubulin-Different-Phenotype (%) ([6]; 12 h, replicate 1): 1% and 4%
- Total Cell Count ([6]; 12 h, replicate 1): 541 and 686
- Population Apoptotic (%) ([6]; 12 h, replicate 2): 12% and 8%
- Population Fragmented Nuclei (%) ([6]; 12 h, replicate 2): 4% and 6%
- Population Healthy Nuclei (%) ([6]; 12 h, replicate 2): 85% and 89%
- Population Hoechst High Intensity Objects (%) ([6]; 12 h, replicate 2): 3% and 1%
- Population Membrane Permeable-Phenotype (%) ([6]; 12 h, replicate 2): 1%
- Population Mitochondria Different-Phenotype (%) ([6]; 12 h, replicate 2): 13% and 7%
- Population Mitotic Cells (%) ([6]; 12 h, replicate 2): 87% and 91%
- Population Normal (%) ([6]; 12 h, replicate 2): 96% and 98%
- Population Pyknosed Nuclei (%) ([6]; 12 h, replicate 2): 9% and 4%
- Population Tubulin-Different-Phenotype (%) ([6]; 12 h, replicate 2): 7%
- Total Cell Count ([6]; 12 h, replicate 2): 1247 and 1614
- Population Apoptotic (%) ([6]; 24 h, replicate 1): 14% and 20%
- Population Fragmented Nuclei (%) ([6]; 24 h, replicate 1): 11%
- Population Healthy Nuclei (%) ([6]; 24 h, replicate 1): 80% and 75%
- Population Hoechst High Intensity Objects (%) ([6]; 24 h, replicate 1): 6% and 10%
- Population Membrane Permeable-Phenotype (%) ([6]; 24 h, replicate 1): 8% and 6%
- Population Mitochondria Different-Phenotype (%) ([6]; 24 h, replicate 1): 3% and 5%
- Population Mitotic Cells (%) ([6]; 24 h, replicate 1): 85% and 79%
- Population Normal (%) ([6]; 24 h, replicate 1): 93% and 89%
- Population Pyknosed Nuclei (%) ([6]; 24 h, replicate 1): 8% and 13%
- Population Tubulin-Different-Phenotype (%) ([6]; 24 h, replicate 1): 4% and 8%
- Total Cell Count ([6]; 24 h, replicate 1): 620 and 701
- Population Apoptotic (%) ([6]; 24 h, replicate 2): 4% and 12%
- Population Fragmented Nuclei (%) ([6]; 24 h, replicate 2): 22% and 8%
- Population Healthy Nuclei (%) ([6]; 24 h, replicate 2): 76% and 86%
- Population Hoechst High Intensity Objects (%) ([6]; 24 h, replicate 2): 3% and 4%
- Population Membrane Permeable-Phenotype (%) ([6]; 24 h, replicate 2): 5% and 2%
- Population Mitochondria Different-Phenotype (%) ([6]; 24 h, replicate 2): 1% and 6%
- Population Mitotic Cells (%) ([6]; 24 h, replicate 2): 95% and 87%
- Population Normal (%) ([6]; 24 h, replicate 2): 96% and 95%
- Population Tubulin-Different-Phenotype (%) ([6]; 24 h, replicate 2): 15%
- Total Cell Count ([6]; 24 h, replicate 2): 2835 and 1472
